This note sets out measurements from ChEMBL document CHEMBL1156580, “A facile regioselective synthesis of novel spiro-thioxanthene and spiro-xanthene-9',2-[1,3,4]thiadiazole derivatives as potential analgesic and anti-inflammatory agents” (Bioorg Med Chem Lett, 2008).

A word on the inhibition in vivo: it is the relative decrease from the control value, in per cent.

The test system of data set [1] is Rattus norvegicus. Description: Antiinflammatory activity in Sprague-Dawley rat assessed as inhibition of carrageenan-induced paw edema at 70 mg/kg, po after 4 hrs relative to control. It counts as functional. The method, boiled down: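 Winter carrageenin paw oedema in adult male Sprague–Dawley rats (150–180 g, six per group), fasted overnight with water available. Dosing was 70 mg/kg po in 1% CMC, with controls on vehicle alone, 1 h before 0.1 mL 1.0% carrageenin into the right hind plantar region. Paw volume was read by plethysmometer before and 4 h after, giving % inhibition versus control.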
(The carrageenan paw model is a standard test of acute inflammation.)

A further data set concerns Mus musculus. The data set can be described thus: Analgesic activity in Swiss mouse assessed as inhibition of acetic acid-induced writhing responses at 70 mg/kg, po after 1 hr relative to control. (An intraperitoneal irritant provokes the stretching counted in writhing tests.)
Data set [2] deals with Rattus norvegicus. Description: Acute toxicity in Sprague-Dawley rat assessed as toxicological changes up to 200 mg/kg, po. Format: organism-based. Set-up: dose 200 mg/kg, route oral. The note with it: in vivo. In short, it runs like this: (§1)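 Male Sprague–Dawley rats (200–250 g), housed individually under 12 h light–dark, split into four groups, each given a different single dose by oral gavage. Animals were then watched for deaths or other behavioural changes.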

Data set [3] relates to Rattus norvegicus. The data set can be described thus: Acute toxicity in Sprague-Dawley rat assessed as behavioral changes up to 200 mg/kg, po. It counts as organism-based. The note with it: in vivo. Set-up: dose 200 mg/kg, route oral. The method, boiled down: as §1
The subject of data set [4] is Rattus norvegicus. Description: Acute toxicity in Sprague-Dawley rat assessed as survival up to 200 mg/kg, po. Format: organism-based. Also noted: dose 200 mg/kg, route oral. The note with it: in vivo. In short, it runs like this:
as §1

`CC(=O)C1=NN(c2ccccc2)C2(S1)c1ccccc1Sc1ccccc12`: in the data set on Rattus norvegicus [1], the inhibition in vivo at 70 mg/kg is 75%.

As to `CC(=O)C1=NN(c2ccc([N+](=O)[O-])cc2)C2(S1)c1ccccc1Sc1ccccc12`, the inhibition in vivo at 70 mg/kg in the data set with Mus musculus was 73%; in the data set on Rattus norvegicus [1], 86%.

In the case of `CC(=O)C1=NN(c2ccccc2)SC12c1ccccc1Oc1ccccc12`, the inhibition in vivo at 70 mg/kg with Rattus norvegicus [1] is 79%.

Regarding `CC(=O)C1=NN(c2ccc(Br)cc2)SC12c1ccccc1Oc1ccccc12`, the inhibition in vivo at 70 mg/kg in the data set with Rattus norvegicus [1] was determined as 76%.

For `CCOC(=O)C1=NN(c2ccc(C)cc2)C2(S1)c1ccccc1Sc1ccccc12`, the inhibition in vivo at 70 mg/kg in the data set with Rattus norvegicus [1] turned out to be 71%.

As to `CC(=O)C1=NN(c2ccc([N+](=O)[O-])cc2)SC12c1ccccc1Oc1ccccc12`, the inhibition in vivo at 70 mg/kg in the data set with Mus musculus came out at 56.6%; with Rattus norvegicus [1] it was 84%.

For the molecule `c1ccc(C2=NN(c3ccccc3)C3(S2)c2ccccc2Sc2ccccc23)cc1`, the inhibition in vivo at 70 mg/kg with Mus musculus turned out to be 59%; with Rattus norvegicus [1], 85%. Also, the Activity result with Rattus norvegicus [2], with Rattus norvegicus [3] and in the data set with Rattus norvegicus [4] was “Non-toxic” each time.

With `CC(=O)C1=NN(c2ccc(Cl)cc2)C2(S1)c1ccccc1Sc1ccccc12`, the inhibition in vivo at 70 mg/kg in the data set on Mus musculus was determined as 57%; with Rattus norvegicus [1], 82%. In addition, the Activity entry in the data set on Rattus norvegicus [2], with Rattus norvegicus [3] and in the data set on Rattus norvegicus [4] was “Non-toxic” in each case.

As to `CC(=O)C1=NN(c2ccc(Cl)cc2)SC12c1ccccc1Oc1ccccc12`, the inhibition in vivo at 70 mg/kg was found to be 72% with Mus musculus and 82% in the data set with Rattus norvegicus [1].

In the case of `CC(C)Cc1ccc(C(C)C(=O)O)cc1` (configuration not stated) [IBUPROFEN], the inhibition in vivo at 70 mg/kg with Mus musculus turned out to be 83.5%; in the data set with Rattus norvegicus [1], 92%.
